Test results reported in ChEMBL document CHEMBL1165972, “Selective angiotensin II AT(2) receptor agonists with reduced CYP 450 inhibition” (Bioorg Med Chem, 2010).

Key:
[1] = Displacement of [125I]angiotensin 2 from AT1 receptor in rat liver membrane after 2 hrs by gamma counting; assay type: cell membranes
Outline: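 Rat liver membranes (5 mg original tissue) were incubated with 0.03 nM [125I]Ang II and varied test-compound concentrations. Incubation was 2 h at 25 °C. Bound and free label were separated by filtration on PEI-soaked GF/B filters and bound label was gamma counted. Nonspecific binding was taken with 1 µM Ang II.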

[2] = target: T1, Angiotensin type II receptor (Sus scrofa, UniProt Q2XUH7); assay: Displacement of [125I]angiotensin 2 from AT2 receptor in pig uterus membrane after 1.5 hrs by gamma counting; assay type: cell membranes
T1 sequence (Q2XUH7 whole entry): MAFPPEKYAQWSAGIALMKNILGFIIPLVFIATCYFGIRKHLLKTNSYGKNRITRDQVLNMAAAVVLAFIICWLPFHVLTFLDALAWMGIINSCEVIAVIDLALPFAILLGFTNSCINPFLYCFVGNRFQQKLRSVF

CYP3A4 = CYP3A4 (Homo sapiens, UniProt P08684); assay: Inhibition of human recombinant CYP3A4 at 10 uM by spectrofluorimetry; assay type: ADME
CYP3A4, sequence (P08684 whole entry): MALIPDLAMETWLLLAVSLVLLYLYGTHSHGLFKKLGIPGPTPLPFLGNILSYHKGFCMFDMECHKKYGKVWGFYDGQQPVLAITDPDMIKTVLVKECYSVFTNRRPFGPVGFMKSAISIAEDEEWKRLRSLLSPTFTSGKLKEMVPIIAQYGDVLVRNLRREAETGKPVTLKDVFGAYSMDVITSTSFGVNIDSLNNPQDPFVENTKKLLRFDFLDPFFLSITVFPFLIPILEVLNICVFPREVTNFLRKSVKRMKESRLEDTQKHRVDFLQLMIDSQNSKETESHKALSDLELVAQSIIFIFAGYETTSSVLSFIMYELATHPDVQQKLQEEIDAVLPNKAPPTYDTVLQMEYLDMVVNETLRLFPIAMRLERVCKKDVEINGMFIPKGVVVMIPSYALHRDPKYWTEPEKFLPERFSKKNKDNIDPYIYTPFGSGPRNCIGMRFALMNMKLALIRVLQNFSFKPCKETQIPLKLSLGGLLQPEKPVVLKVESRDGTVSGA
Outline: (§1)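 Compounds were tested at 10 µM in duplicate in a spectrofluorometric assay, with 0.25% final methanol and 0.25% final acetonitrile. Fluorescence at t = 0 was subtracted from fluorescence after incubation. Signal was compared with solvent-vehicle controls, and percent of control activity was reported as percent inhibition.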

CYP2C9 = CYP2C9 (Homo sapiens, UniProt P11712); assay: Inhibition of human recombinant CYP2C9 at 10 uM by spectrofluorimetry; assay type: ADME; outline: as §1
CYP2C9, sequence (P11712 whole entry): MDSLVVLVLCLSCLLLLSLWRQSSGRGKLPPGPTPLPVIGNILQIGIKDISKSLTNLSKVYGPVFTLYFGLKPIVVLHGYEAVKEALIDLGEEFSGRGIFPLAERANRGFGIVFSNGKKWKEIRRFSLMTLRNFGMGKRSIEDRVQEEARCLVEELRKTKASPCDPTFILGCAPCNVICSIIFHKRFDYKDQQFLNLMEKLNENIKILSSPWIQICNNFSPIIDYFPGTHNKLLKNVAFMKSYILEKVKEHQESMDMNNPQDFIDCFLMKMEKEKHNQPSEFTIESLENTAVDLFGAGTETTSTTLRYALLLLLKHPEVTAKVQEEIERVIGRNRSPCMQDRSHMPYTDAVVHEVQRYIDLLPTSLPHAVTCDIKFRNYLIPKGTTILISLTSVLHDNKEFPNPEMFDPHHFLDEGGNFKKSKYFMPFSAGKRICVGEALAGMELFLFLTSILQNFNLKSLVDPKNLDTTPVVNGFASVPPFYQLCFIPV

| SMILES | Ki [1] | Ki [2] | inhibition at 10 µM (CYP3A4) | inhibition at 10 µM (CYP2C9) |
| --- | --- | --- | --- | --- |
| CCCCc1nc(Cl)c(CO)n1Cc1ccc(-c2ccccc2-c2nnn[nH]2)cc1 [LOSARTAN] | 12.1 nM | – | – | – |
| CCCCOC(=O)NS(=O)(=O)c1sc(CC(C)C)cc1-c1ccc(C(=O)c2nccs2)cc1 | > 10000 nM | 18.6 nM | 16% | 92% |
| CCCCOC(=O)NS(=O)(=O)c1sc(CC(C)C)cc1-c1ccc(Cc2nccs2)cc1 | > 10000 nM | 3.2 nM | 70% | 86% |
| CCCCOC(=O)NS(=O)(=O)c1sc(CC(C)C)cc1-c1ccc(CN2C(=O)CN(C)C2=O)cc1 | > 10000 nM | 68.6 nM | 25% | 40% |
| CCCCOC(=O)NS(=O)(=O)c1sc(CC(C)C)cc1-c1ccc(C(=O)c2ncco2)cc1 | > 10000 nM | 13.8 nM | 36% | 75% |
| Cc1cc(Cn2cnc3c2C[C@@H](C(=O)O)N(C(=O)C(c2ccccc2)c2ccccc2)C3)ccc1N(C)C | > 10000 nM | – | – | – |
| CCCCOC(=O)NS(=O)(=O)c1sc(CC(C)C)cc1-c1ccc(Cn2ccc(C(F)(F)F)n2)cc1 | > 10000 nM | 9.5 nM | 33% | 56% |
| CCCCOC(=O)NS(=O)(=O)c1sc(CC(C)C)cc1-c1ccc(CN2C(=O)CCC2=O)cc1 | > 10000 nM | > 10000 nM | – | – |
| CCCCOC(=O)NS(=O)(=O)c1sc(CC(C)C)cc1-c1ccc(Cn2ncnn2)cc1 | > 10000 nM | 16 nM | – | – |
| CCCCOC(=O)NS(=O)(=O)c1sc(CC(C)C)cc1-c1ccc(Cn2cnccc2=O)cc1 | > 10000 nM | 108 nM | – | – |
| CCCCOC(=O)NS(=O)(=O)c1sc(CC(C)C)cc1-c1ccc(Cn2cnc(C)c2)cc1 | > 10000 nM | 17.6 nM | 44% | 37% |
| CCCCOC(=O)NS(=O)(=O)c1sc(CC(C)C)cc1-c1ccc(Cc2ccsc2)cc1 | > 10000 nM | 175 nM | – | – |
| CCCCOC(=O)NS(=O)(=O)c1sc(CC(C)C)cc1-c1ccc(CN2CCN(C)C2=O)cc1 | > 10000 nM | 16.5 nM | 20% | 24% |
| CCCCOC(=O)NS(=O)(=O)c1sc(CC(C)C)cc1-c1ccc(CN2CCC(=O)CC2)cc1 | > 10000 nM | 16.1 nM | 51% | 71% |
